# Laboratory results taken from ChEMBL document CHEMBL1122260, “Synthesis and biological activity of prostaglandin lactones” (J Med Chem, 1983).
# Key:
# Gerbillinae [1] = assay: Gerbil colon stimulation relative to PGE1 (100); format: functional
# How it was run: (§1)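 Isolated ascending colon from male gerbils (Meriones unguiculatus) mounted in de Jalon's solution (NaCl 154 mM, KCl 0.54 mM, CaCl2 0.27 mM, NaHCO3 1.78 mM, glucose 5.55 mM); isotonic contractions recorded with linear transducers in 5-mL baths.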
# Rattus norvegicus [2] = organism: Rattus norvegicus; assay: Blood pressure potency in rat relative to PGF2-alpha (100). Range is between (0.3-1); format: functional
# How it was run: (§2)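 Mature female albino rats, pentobarbital anesthesia (30 mg/kg ip, supplemented as needed), pretreated with atropine sulfate (0.08 mg sc) and pentolinium tartrate (2 mg iv). Test solutions or emulsions injected via femoral vein; carotid arterial pressure recorded by transducer. Change in mmHg (rise or fall) compared with standards: PGE1 for depressor, PGF2α for pressor responses.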
# Rattus norvegicus [3] = organism: Rattus norvegicus; assay: Blood pressure potency in rat relative to PGE1 (100); format: functional; how it was run: as §2
# Gerbillinae [4] = assay: Gerbil colon stimulation relative to PGE1 (100); Range is between (1-3); format: functional; how it was run: as §1
# Rattus norvegicus [5] = organism: Rattus norvegicus; assay: Blood pressure potency in rat relative to PGE1 (100); Range is between (1-3); format: functional; how it was run: as §2
# Homo sapiens [6] = organism: Homo sapiens; assay: Plasma hydrolysis following 20 hr incubation with human plasma; format: functional
# How it was run: (§3)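 Substrates incubated with saline (control), hog liver esterase, or rat, monkey or human blood plasma for 2 h or 20 h; released PGF2α quantified by radioimmunoassay as cross-reactivity with PGF2α antisera. PGF2α itself served as assay positive control. Substrate cross-reaction with the antisera determined separately.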
# Rattus norvegicus [7] = organism: Rattus norvegicus; assay: Blood pressure potency in rat relative to PGE1 (100). Range is between (0.1-3); format: functional; how it was run: as §2
# Monkey [8] = assay: Plasma hydrolysis following 2 hr incubation with monkey plasma; format: functional, Cercopithecidae; how it was run: as §3
# Sus scrofa [9] = organism: Sus scrofa; assay: Plasma hydrolysis following 2 h incubation with hog liver esterase; format: functional; how it was run: as §3
# Rattus norvegicus [10] = organism: Rattus norvegicus; assay: Plasma hydrolysis following 2 hr incubation with rat plasma; format: functional; how it was run: as §3
# Sus scrofa [11] = organism: Sus scrofa; assay: Plasma hydrolysis following 20 hr incubation with hog liver esterase; format: functional; how it was run: as §3
# Rattus norvegicus [12] = assay: in vivo Urinary excretion of PGF2-alpha metabolite in rats, when administered sc (1 mg/rat) urinary excretion on day 1 Range is between (1.3-1.6).; format: functional, Urine
# Monkey [13] = assay: Plasma hydrolysis following 20 hr incubation with monkey plasma; format: functional, Cercopithecidae; how it was run: as §3
# Rattus norvegicus [14] = assay: in vivo Urinary excretion of PGF2-alpha metabolite in rats, when administered sc (1 mg/rat) urinary excretion on day 2 Range is between (0.7-1.1).; format: functional, Urine
# Homo sapiens [15] = organism: Homo sapiens; assay: Plasma hydrolysis following 2 hr incubation with human plasma; format: functional; how it was run: as §3
# [16] = Plasma hydrolysis of percent cross reaction of substrate with PGF2-alpha antisera; format: ADME, cell-free; how it was run: as §3
# Rattus norvegicus [17] = organism: Rattus norvegicus; assay: Plasma hydrolysis following 20 hr incubation with rat plasma; format: functional; how it was run: as §3
# Rattus norvegicus [18] = organism: Rattus norvegicus; assay: Blood pressure potency in rat relative to PGF2-alpha (100). Range is between (32-100).; format: functional; how it was run: as §2
# Rattus norvegicus [19] = organism: Rattus norvegicus; assay: Blood pressure potency in rat relative to PGE1 (100); compound is biphasic and weak.; format: functional, organism-based; how it was run: as §2
# Gerbillinae [20] = assay: Gerbil colon stimulation relative to PGE1 (100); Range is between (0.3-1); format: functional; how it was run: as §1
# Gerbillinae [21] = assay: Gerbil colon stimulation relative to PGE1 (100); Range from (1-3); format: functional; how it was run: as §1
# Rattus norvegicus [22] = organism: Rattus norvegicus; assay: Blood pressure potency in rat relative to PGF2-alpha (100); value ranges from (3-10); format: functional; how it was run: as §2
# Rattus norvegicus [23] = organism: Rattus norvegicus; assay: Blood pressure potency in rat relative to PGF2-alpha (100). Range is between(3-10).
compound,measurement,setting,value
CCCCC[C@](C)(O)/C=C/C1[C@@H]2C[C@@H](O)[C@H]1C/C=C\CCCC(=O)O2 (stereo partly specified),Relative potency,Gerbillinae [1],<0.1
same,Relative potency,Rattus norvegicus [2],0.3
CCCCC[C@@H]1/C=C\C2C=CC(=O)[C@@H]2C/C=C\CCCC(=O)O1 (stereo partly specified),Relative potency,Rattus norvegicus [3],0.1
same,Relative potency,Gerbillinae [4],0.1
CCCCC[C@@H]1/C=C\C2[C@H](O)CC(=O)[C@@H]2C/C=C\CCCC(=O)O1 (stereo partly specified),Relative potency,Rattus norvegicus [5],1
same,Relative potency,Gerbillinae [4],1
CCCCC[C@H](O)/C=C/C1[C@H](O)C[C@@H]2OC(=O)CCC/C=C\C[C@H]12 (stereo partly specified),Hydrolysis,Homo sapiens [6],0.4%
same,Relative potency,Rattus norvegicus [7],0.1
same,Hydrolysis,Monkey [8],0.06%
same,Hydrolysis,Sus scrofa [9],0.2%
same,Hydrolysis,Rattus norvegicus [10],0.2%
same,Hydrolysis,Sus scrofa [11],1.8%
same,Urinary excretion,Rattus norvegicus [12],1.4 µg
same,Relative potency,Gerbillinae [4],1
same,Hydrolysis,Monkey [13],0.3%
same,Urinary excretion,Rattus norvegicus [14],0.9 µg
same,Hydrolysis,Homo sapiens [15],0.06%
same,Cross reaction,[16],< 0.05%
same,Hydrolysis,Rattus norvegicus [17],0.8%
O=C1CCC/C=C\C[C@@H]2C(/C=C\[C@@H](CCc3ccccc3)O1)[C@H](O)C[C@@H]2O (stereo partly specified),Relative potency,Gerbillinae [1],<0.1
same,Relative potency,Rattus norvegicus [18],32
O=C1CCC/C=C\C[C@H]2C(=O)C[C@@H](O)C2/C=C\[C@@H](CCc2ccccc2)O1 (stereo partly specified),Relative potency,Rattus norvegicus [19],Weak
same,Relative potency,Gerbillinae [20],0.3
C[C@@](O)(/C=C/C1[C@H](O)C[C@@H]2OC(=O)CCC/C=C\C[C@H]12)CCc1ccccc1 (stereo partly specified),Relative potency,Gerbillinae [21],1
same,Relative potency,Rattus norvegicus [22],3
CCCCC[C@](C)(O)/C=C/C1[C@H](O)C[C@@H]2OC(=O)CCC/C=C\C[C@H]12 (stereo partly specified),Relative potency,Gerbillinae [4],1
same,Relative potency,Rattus norvegicus [23],3
CCCCC[C@@H]1/C=C\C2[C@H](O)C[C@H](O)[C@@H]2CCCCCCC(=O)O1 (stereo partly specified),Relative potency,Rattus norvegicus [3],<0.1
same,Relative potency,Gerbillinae [1],<0.1
CCCCC[C@@H]1/C=C\C2[C@H](O)CC(=O)[C@@H]2CCCCCCC(=O)O1 (stereo partly specified),Relative potency,Rattus norvegicus [3],<0.1
same,Relative potency,Gerbillinae [1],<0.1
